{"source": "ChEMBL document CHEMBL4371006", "about": "“Discovery of N-[4-(Quinolin-4-yloxy)phenyl]benzenesulfonamides as Novel AXL Kinase Inhibitors” (J Med Chem, 2018)", "key": {"MDA-MB-231": {"system": "MDA-MB-231", "assay": "Antitumor activity against human MDA-MB-231 cells xenografted in mouse assessed as tumor growth inhibition at 30 mg/kg, ip bid measured 3 times per week starting at day 12", "type": "functional, organism-based", "method_in_brief": "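Female SCID/Beige mice inoculated with 2 x 10^6 MDA-MB-231 cells in HBSS:Matrigel (1:1) into third mammary fat pad under ketamine/xylazine. Test agent 30 mg/kg ip twice daily (12 h apart) in PEG400/H2O 70:30, or paclitaxel 10 mg/kg iv three times weekly; 10 mice/group. Tumors measured three times weekly from day 12; lungs and lymph nodes excised, formalin-fixed, nodes H&E-scored (mean ± SEM).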"}, "[1]": {"target": "Cyclin-dependent kinase 17 (Homo sapiens, UniProt Q00537)", "sequence (Q00537 whole entry)": "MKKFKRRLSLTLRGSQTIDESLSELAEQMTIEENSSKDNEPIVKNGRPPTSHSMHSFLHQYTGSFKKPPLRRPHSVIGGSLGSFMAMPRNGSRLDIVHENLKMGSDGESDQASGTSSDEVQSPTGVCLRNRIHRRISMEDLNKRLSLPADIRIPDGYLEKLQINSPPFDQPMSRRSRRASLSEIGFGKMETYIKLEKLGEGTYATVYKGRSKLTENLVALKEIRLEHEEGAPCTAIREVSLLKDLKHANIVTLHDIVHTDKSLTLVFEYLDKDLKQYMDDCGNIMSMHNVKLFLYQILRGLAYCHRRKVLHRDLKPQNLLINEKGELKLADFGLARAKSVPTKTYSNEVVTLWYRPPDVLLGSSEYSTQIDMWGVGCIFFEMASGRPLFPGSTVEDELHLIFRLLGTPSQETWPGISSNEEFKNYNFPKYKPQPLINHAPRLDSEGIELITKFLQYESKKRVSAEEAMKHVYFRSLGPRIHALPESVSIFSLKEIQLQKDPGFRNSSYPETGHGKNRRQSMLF", "assay": "Binding affinity to PCTK2 in SILAC-labeled human MDA-MB-231 cells lysate by mass spectrometry based kinAffinity assay", "type": "subcellular", "method_in_brief": "(§1)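 MDA-MB-231 lysate applied to KinAffinity matrix of immobilized broadband kinase inhibitors at graded densities to obtain BC50 per target. Competition then run with increasing free compound to give CC50; Kd derived by Cheng-Prusoff. Two competition experiments in parallel to check equilibrium, one with lysate pre-incubated with compound before adding matrix. Quantitation by mass spectrometry.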"}, "[2]": {"target": "MAP/microtubule affinity-regulating kinase 4 (Homo sapiens, UniProt Q96L34)", "assay": "Binding affinity to MARK4 in SILAC-labeled human MDA-MB-231 cells lysate by mass spectrometry based kinAffinity assay", "type": "subcellular", "method_in_brief": "(§2)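 Chemical proteomics: MDA-MB-231 lysate bound to matrix of immobilized broad kinase inhibitors at several densities (BC50), then competed with increasing free compound (CC50); proteins quantified by mass spectrometry, Kd via Cheng-Prusoff. Two competition formats run in parallel to check equilibrium.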"}, "[3]": {"target": "Cyclin-dependent kinase 18 (Homo sapiens, UniProt Q07002)", "assay": "Binding affinity to PCTK3 in SILAC-labeled human MDA-MB-231 cells lysate by mass spectrometry based kinAffinity assay", "type": "subcellular", "method_in_brief": "as §1"}, "[4]": {"target": "Tyrosine-protein kinase SYK (Homo sapiens) (UniProt P43405)", "assay": "Inhibition of SYK (unknown origin) using fluorescence labeled peptide as substrate at 10 uM by IMAP assay"}, "[5]": {"target": "Receptor tyrosine-protein kinase erbB-2 (Homo sapiens) (UniProt P04626)", "sequence (P04626 whole entry)": "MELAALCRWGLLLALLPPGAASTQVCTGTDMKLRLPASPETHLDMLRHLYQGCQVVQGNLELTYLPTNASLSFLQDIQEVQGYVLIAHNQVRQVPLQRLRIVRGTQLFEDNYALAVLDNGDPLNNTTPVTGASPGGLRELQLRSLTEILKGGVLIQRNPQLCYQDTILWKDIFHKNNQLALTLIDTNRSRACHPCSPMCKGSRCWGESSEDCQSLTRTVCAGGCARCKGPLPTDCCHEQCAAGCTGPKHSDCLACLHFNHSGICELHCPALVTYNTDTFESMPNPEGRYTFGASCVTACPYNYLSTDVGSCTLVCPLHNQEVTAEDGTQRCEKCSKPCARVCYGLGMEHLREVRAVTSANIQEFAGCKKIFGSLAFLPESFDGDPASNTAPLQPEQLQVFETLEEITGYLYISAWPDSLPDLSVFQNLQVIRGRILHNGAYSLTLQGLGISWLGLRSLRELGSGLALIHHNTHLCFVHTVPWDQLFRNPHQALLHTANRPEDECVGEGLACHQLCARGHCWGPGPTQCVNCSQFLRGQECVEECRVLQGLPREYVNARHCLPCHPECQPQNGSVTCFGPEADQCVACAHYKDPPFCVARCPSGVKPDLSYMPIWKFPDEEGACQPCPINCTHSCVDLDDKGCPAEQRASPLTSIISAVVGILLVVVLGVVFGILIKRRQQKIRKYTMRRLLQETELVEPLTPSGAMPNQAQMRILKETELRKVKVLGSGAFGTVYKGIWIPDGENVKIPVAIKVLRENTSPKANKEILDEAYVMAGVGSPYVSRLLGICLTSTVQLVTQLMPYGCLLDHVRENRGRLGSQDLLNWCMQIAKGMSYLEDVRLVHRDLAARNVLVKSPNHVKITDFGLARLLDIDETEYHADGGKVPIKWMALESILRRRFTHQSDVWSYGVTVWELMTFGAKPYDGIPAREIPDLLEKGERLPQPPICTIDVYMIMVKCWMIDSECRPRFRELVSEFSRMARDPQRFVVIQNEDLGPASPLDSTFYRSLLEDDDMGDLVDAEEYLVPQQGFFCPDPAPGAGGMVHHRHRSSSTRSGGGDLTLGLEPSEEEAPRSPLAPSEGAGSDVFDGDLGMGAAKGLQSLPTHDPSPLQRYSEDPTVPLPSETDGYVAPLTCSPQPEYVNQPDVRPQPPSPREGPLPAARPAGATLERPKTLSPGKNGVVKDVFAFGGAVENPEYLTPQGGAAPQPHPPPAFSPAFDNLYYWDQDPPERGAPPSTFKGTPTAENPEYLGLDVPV", "assay": "Inhibition of ERBB2 (unknown origin) using biotinylated peptide as substrate at 10 uM by TR-FRET assay"}, "[6]": {"target": "Tyrosine-protein kinase JAK3 (Homo sapiens) (UniProt P52333)", "sequence (P52333 whole entry)": "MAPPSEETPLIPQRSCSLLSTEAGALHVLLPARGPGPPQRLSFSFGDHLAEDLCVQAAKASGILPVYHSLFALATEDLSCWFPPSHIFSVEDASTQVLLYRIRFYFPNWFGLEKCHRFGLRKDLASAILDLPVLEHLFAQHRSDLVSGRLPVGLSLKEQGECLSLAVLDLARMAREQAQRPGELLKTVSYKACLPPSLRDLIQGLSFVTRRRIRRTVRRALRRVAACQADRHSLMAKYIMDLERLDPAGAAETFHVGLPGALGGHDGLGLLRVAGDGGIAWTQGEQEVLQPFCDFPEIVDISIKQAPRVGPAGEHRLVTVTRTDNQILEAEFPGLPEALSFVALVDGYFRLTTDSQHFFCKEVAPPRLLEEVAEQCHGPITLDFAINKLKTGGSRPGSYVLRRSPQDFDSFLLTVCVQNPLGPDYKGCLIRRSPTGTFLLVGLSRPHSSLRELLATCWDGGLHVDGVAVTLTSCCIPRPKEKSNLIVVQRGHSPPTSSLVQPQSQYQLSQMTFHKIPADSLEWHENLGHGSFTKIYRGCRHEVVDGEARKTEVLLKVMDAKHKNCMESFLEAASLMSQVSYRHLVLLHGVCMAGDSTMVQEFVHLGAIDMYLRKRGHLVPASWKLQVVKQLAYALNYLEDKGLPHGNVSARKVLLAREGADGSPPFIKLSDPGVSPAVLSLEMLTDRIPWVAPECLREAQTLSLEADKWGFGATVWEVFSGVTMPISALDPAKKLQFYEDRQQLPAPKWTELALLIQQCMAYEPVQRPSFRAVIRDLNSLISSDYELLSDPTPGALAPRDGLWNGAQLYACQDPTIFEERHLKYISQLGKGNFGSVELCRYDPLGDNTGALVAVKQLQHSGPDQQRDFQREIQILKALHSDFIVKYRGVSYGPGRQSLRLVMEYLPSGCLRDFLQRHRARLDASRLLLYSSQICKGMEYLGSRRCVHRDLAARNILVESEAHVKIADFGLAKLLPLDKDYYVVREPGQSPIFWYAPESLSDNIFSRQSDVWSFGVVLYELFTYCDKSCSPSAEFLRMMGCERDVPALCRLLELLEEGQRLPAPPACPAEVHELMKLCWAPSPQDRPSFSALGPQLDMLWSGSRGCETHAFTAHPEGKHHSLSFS", "assay": "Inhibition of JAK3 (unknown origin) using fluorescence labeled peptide as substrate at 10 uM by IMAP assay", "method_in_brief": "(§3)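 Kinase selectivity profiling, run by a contract lab, with the test compound at 10 µmol/L in triplicate. In the IMAP format, the kinase phosphorylates a fluorescently labelled substrate peptide in solution. A binding solution of trivalent metal-based nanoparticles is then added to capture the phosphopeptide, and the drop in rotational speed is read as fluorescence polarization. Results are given as percent inhibition of each kinase.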"}, "[7]": {"target": "Tyrosine-protein kinase SYK (Homo sapiens) (UniProt P43405)", "assay": "Inhibition of SYK (unknown origin) using fluorescence labeled peptide as substrate at 10 uM by IMAP assay", "method_in_brief": "as §3"}, "[8]": {"target": "Serine/threonine-protein kinase B-raf (Homo sapiens) (UniProt P15056)", "sequence (P15056 whole entry)": "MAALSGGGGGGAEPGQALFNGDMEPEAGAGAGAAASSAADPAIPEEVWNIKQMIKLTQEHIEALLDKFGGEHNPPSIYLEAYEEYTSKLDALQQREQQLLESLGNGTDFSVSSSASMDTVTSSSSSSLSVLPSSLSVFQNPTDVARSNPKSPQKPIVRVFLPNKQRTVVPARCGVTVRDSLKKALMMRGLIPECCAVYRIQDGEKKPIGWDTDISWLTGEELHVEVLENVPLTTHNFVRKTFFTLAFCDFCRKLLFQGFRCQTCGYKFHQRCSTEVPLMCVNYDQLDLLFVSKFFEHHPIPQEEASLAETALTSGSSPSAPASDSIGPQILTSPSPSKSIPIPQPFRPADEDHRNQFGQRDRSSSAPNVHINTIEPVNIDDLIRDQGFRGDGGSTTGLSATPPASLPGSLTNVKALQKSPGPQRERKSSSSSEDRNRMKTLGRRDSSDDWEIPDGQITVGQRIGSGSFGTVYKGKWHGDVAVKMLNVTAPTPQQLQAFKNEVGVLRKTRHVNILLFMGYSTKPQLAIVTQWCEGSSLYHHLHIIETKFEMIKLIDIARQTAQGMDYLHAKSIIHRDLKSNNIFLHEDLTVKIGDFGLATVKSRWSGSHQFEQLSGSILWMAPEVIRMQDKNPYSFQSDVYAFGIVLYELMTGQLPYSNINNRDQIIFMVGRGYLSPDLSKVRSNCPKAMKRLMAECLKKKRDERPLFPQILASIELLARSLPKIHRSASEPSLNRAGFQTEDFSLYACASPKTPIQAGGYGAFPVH", "assay": "Binding affinity to BRAF (unknown origin) at 10 uM"}, "[9]": {"target": "Receptor tyrosine-protein kinase erbB-2 (Homo sapiens) (UniProt P04626)", "assay": "Inhibition of ERBB2 (unknown origin) using biotinylated peptide as substrate at 10 uM by TR-FRET assay", "method_in_brief": "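HTRF (TR-FRET) kinase assay at 10 µmol/L compound, in triplicate. A biotinylated kinase-specific peptide is phosphorylated. Detection uses a europium cryptate-labeled anti-phospho-residue antibody as donor and XL665-streptavidin as acceptor. Result is percent inhibition.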"}, "[10]": {"target": "Receptor tyrosine-protein kinase erbB-2 (Homo sapiens) (UniProt P04626)", "assay": "Binding affinity to ERBB2 (unknown origin) at 10 uM", "method_in_brief": "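HTRF kinase assay for HER2 at 10 µM compound, triplicate: biotinylated peptide phosphorylated, detected by europium cryptate anti-phospho antibody and streptavidin-XL665 TR-FRET; percent inhibition.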"}, "[11]": {"target": "Tyrosine-protein kinase CSK (Homo sapiens, UniProt P41240)", "assay": "Inhibition of CSK (unknown origin) using fluorescently-labeled peptide as substrate at 10 uM by IMAP fluorescence polarization assay"}, "[12]": {"target": "Receptor-type tyrosine-protein kinase FLT3 (Homo sapiens) (UniProt P36888)", "assay": "Inhibition of FLT3 (unknown origin) using biotinylated peptide as substrate at 10 uM by TR-FRET assay"}, "[13]": {"target": "Dual specificity mitogen-activated protein kinase kinase 5 (Homo sapiens, UniProt Q13163)", "assay": "Binding affinity to MAP2K5 in SILAC-labeled human MDA-MB-231 cells lysate by mass spectrometry based kinAffinity assay", "type": "subcellular", "method_in_brief": "as §2"}, "[14]": {"target": "TANK-binding kinase 1-binding protein 1 (Homo sapiens, UniProt A7MCY6)", "sequence (A7MCY6 whole entry)": "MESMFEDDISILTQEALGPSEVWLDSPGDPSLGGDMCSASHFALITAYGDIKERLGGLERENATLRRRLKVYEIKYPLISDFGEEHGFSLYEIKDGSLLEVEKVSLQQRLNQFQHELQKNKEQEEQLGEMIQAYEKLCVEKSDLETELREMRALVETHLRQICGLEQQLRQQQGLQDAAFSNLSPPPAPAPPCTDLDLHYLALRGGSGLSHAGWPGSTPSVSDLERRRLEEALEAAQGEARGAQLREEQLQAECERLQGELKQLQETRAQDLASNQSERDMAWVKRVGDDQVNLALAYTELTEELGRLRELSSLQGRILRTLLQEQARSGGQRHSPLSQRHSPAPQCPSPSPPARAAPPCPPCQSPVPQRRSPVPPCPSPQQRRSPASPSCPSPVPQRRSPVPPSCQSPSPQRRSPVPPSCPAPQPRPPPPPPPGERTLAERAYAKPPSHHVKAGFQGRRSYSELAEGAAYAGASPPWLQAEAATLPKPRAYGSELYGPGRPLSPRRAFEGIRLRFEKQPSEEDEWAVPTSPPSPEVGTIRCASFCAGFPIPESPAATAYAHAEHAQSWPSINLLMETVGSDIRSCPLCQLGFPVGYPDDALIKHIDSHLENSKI", "assay": "Binding affinity to TBKBP1 in SILAC-labeled human MDA-MB-231 cells lysate by mass spectrometry based kinAffinity assay", "type": "subcellular", "method_in_brief": "as §1"}, "[15]": {"target": "Hepatocyte growth factor receptor (Homo sapiens, UniProt P08581)", "assay": "Binding affinity to MET in SILAC-labeled human MDA-MB-231 cells lysate by mass spectrometry based kinAffinity assay", "type": "subcellular", "method_in_brief": "as §2"}, "LIM domain kinase 2": {"target": "LIM domain kinase 2 (Homo sapiens, UniProt P53671)", "assay": "Binding affinity to LIMK2 in SILAC-labeled human MDA-MB-231 cells lysate by mass spectrometry based kinAffinity assay", "type": "subcellular", "method_in_brief": "as §2"}, "[16]": {"target": "Enoyl-CoA hydratase, mitochondrial (Homo sapiens, UniProt P30084)", "sequence (P30084 whole entry)": "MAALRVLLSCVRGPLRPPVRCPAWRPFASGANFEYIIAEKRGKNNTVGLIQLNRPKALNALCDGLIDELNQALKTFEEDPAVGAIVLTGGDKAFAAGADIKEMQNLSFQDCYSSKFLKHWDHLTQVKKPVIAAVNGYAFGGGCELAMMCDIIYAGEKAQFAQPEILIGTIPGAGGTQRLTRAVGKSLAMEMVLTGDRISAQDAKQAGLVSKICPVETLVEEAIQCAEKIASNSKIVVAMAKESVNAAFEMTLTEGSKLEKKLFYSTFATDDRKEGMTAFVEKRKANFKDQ", "assay": "Binding affinity to ECHS1 in SILAC-labeled human MDA-MB-231 cells lysate by mass spectrometry based kinAffinity assay", "type": "subcellular", "method_in_brief": "as §2"}, "[17]": {"target": "Serine/threonine-protein kinase TBK1 (Homo sapiens, UniProt Q9UHD2)", "assay": "Binding affinity to TBK1 in SILAC-labeled human MDA-MB-231 cells lysate by mass spectrometry based kinAffinity assay", "type": "subcellular", "method_in_brief": "as §1"}, "[18]": {"target": "5-azacytidine-induced protein 2 (Homo sapiens, UniProt Q9H6S1)", "sequence (Q9H6S1 whole entry)": "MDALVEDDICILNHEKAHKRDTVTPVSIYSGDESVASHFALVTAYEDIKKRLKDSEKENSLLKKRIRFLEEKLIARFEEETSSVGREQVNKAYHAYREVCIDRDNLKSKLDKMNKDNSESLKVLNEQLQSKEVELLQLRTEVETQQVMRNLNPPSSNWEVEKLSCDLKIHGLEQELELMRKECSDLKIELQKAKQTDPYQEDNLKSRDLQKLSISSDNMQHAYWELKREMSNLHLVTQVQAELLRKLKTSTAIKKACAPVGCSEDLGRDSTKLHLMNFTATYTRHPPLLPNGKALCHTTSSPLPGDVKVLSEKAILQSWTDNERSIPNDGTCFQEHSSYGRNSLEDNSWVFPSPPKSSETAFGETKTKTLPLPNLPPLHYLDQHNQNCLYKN", "assay": "Binding affinity to AZI2 in SILAC-labeled human MDA-MB-231 cells lysate by mass spectrometry based kinAffinity assay", "type": "subcellular", "method_in_brief": "as §2"}, "[19]": {"target": "Protein-tyrosine kinase 2-beta (Homo sapiens, UniProt Q14289)", "assay": "Binding affinity to PYK2 in SILAC-labeled human MDA-MB-231 cells lysate by mass spectrometry based kinAffinity assay", "type": "subcellular", "method_in_brief": "as §1"}, "[20]": {"target": "Tyrosine-protein kinase Tec (Homo sapiens, UniProt P42680)", "assay": "Binding affinity to TEC in SILAC-labeled human MDA-MB-231 cells lysate by mass spectrometry based kinAffinity assay", "type": "subcellular", "method_in_brief": "as §1"}, "[21]": {"assay": "Antitumor activity against AXL expressing mouse MXT cells allografted in mouse assessed as prolongation of survival time at 5 to 15 mg/kg, ip qd administered 21 consecutive days", "type": "functional", "settings": "read-out: MED", "method_in_brief": "(§4)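 MXT mammary tumour cells implanted subcutaneously and staged to about 125 mm3. Dosing then began: once daily ip for 21 consecutive days, at 5 or 15 mg/kg, alongside a vehicle group, with 7 animals per group. Survival in days was recorded for each animal and given as mean ± SD, and as T/C% against the vehicle group (vehicle = 100%).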"}, "[22]": {"assay": "Antitumor activity against AXL expressing mouse MXT cells allografted in mouse assessed as survival time at 5 mg/kg, ip qd administered 21 consecutive days (reference value: 100%)", "type": "functional", "method_in_brief": "as §4"}}, "note": "Calls of active or inactive are those of the source. No cut-off for these calls is given here.", "data": [{"smiles": "COc1cc2c(Oc3ccc(NS(=O)(=O)c4cc(F)ccc4F)cc3F)ccnc2cc1OCCCN1CCN(C)CC1", "values": [{"measurement": "TGI", "setting": "MDA-MB-231", "result": "Active"}, {"measurement": "Kd(free)", "setting": "[1]", "result": "> 7.651", "unit": "µM"}, {"measurement": "Kd(free)", "setting": "[2]", "result": 5.975, "unit": "µM"}, {"measurement": "Kd(free)", "setting": "[3]", "result": "> 6.194", "unit": "µM"}]}, {"smiles": "COc1cc2c(Oc3ccc(NS(=O)(=O)c4ccccc4C(F)(F)F)cc3F)ccnc2cc1OCCCN1CCN(C)CC1", "values": [{"measurement": "inhibition", "setting": "[4]", "result": "Active"}, {"measurement": "inhibition", "setting": "[5]", "result": "Active"}, {"measurement": "inhibition", "setting": "[6]", "result": "Active"}, {"measurement": "inhibition", "setting": "[7]", "result": "Active"}, {"measurement": "inhibition", "setting": "[8]", "result": "Active"}, {"measurement": "inhibition", "setting": "[9]", "result": "Active"}, {"measurement": "inhibition", "setting": "[10]", "result": "Active"}, {"measurement": "inhibition", "setting": "[11]", "result": "Active"}, {"measurement": "inhibition", "setting": "[12]", "result": "Active"}]}, {"smiles": "COc1cc2c(Oc3ccc(NS(=O)(=O)c4c(F)cccc4F)cc3F)ccnc2cc1OCCCN1CCN(C)CC1", "values": [{"measurement": "Kd(free)", "setting": "[13]", "result": 0.539, "unit": "µM"}, {"measurement": "Kd(free)", "setting": "[14]", "result": 2.09, "unit": "µM"}, {"measurement": "Kd(free)", "setting": "[15]", "result": 0.006, "unit": "µM"}, {"measurement": "Kd(free)", "setting": "LIM domain kinase 2", "result": 2.784, "unit": "µM"}, {"measurement": "Kd(free)", "setting": "[16]", "result": 9.237, "unit": "µM"}, {"measurement": "Kd(free)", "setting": "[17]", "result": 3.273, "unit": "µM"}, {"measurement": "Kd(free)", "setting": "[18]", "result": 2.982, "unit": "µM"}, {"measurement": "Kd(free)", "setting": "[19]", "result": 6.928, "unit": "µM"}, {"measurement": "Kd(free)", "setting": "[20]", "result": "> 3.674", "unit": "µM"}]}, {"smiles": "COc1cc2c(Oc3ccc(NS(=O)(=O)c4cc(F)ccc4F)cc3F)ccnc2cc1OCCCN1CCCC(C)C1", "note": "(centres undefined)", "values": [{"measurement": "minimal effective dose", "setting": "[21]", "result": 5, "unit": "mg/kg"}, {"measurement": "T/C", "setting": "[22]", "result": 118, "unit": "%"}]}]}
